Test results reported in ChEMBL document CHEMBL4229323, “Merocyclophanes C and D from the Cultured Freshwater Cyanobacterium Nostoc sp. (UIC 10110)” (J Nat Prod, 2017).

Key:
Assay type in all cases: functional, cell-based
OVCAR-3 = experiment: Cytotoxicity in human OVCAR3 cells assessed as reduction in cell viability incubated for 72 hrs by cell-titer-96 aqueous one solution cell proliferation assay; settings: OVCAR-3, 72 h
Method in brief: (§1)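 Cells were seeded and cultured overnight at 37 °C in 5% CO2, then exposed to sample, paclitaxel (positive control) or DMSO vehicle for 72 h. Viability was read by CellTiter 96 AQueous One Solution (MTS) assay, and IC50 was calculated relative to the vehicle control.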

MDA-MB-231 = experiment: Cytotoxicity in human MDA-MB-231 cells assessed as reduction in cell viability incubated for 72 hrs by cell-titer-96 aqueous one solution cell proliferation assay; settings: MDA-MB-231, 72 h; method in brief: as §1
MDA-MB-435 = experiment: Cytotoxicity in human MDA-MB-435 cells assessed as reduction in cell viability incubated for 72 hrs by cell-titer-96 aqueous one solution cell proliferation assay; settings: MDA-MB-435, 72 h; method in brief: as §1

Compound | IC50 (OVCAR-3) | IC50 (MDA-MB-231) | IC50 (MDA-MB-435)
CCCC[C@H]1CCCCC[C@@H](C)c2cc(O)c(c(O)c2)[C@@H](CCCCO)CCCCC[C@@H](C)c2cc(O)c1c(O)c2 | 1400 nM | 1400 nM | 1600 nM
C[C@H]1CCCC[C@H](CCCC(Cl)Cl)c2c(O)cc(cc2O)[C@H](OC(N)=O)[C@@H](C)CCCC[C@H](CCCC(Cl)Cl)c2c(O)cc(cc2O)[C@@H]1OC(N)=O | 4300 nM | 1000 nM | 2400 nM
CCCC[C@H]1CCCCC[C@@H](C)c2cc(O)c(c(O)c2)[C@@H](CCCC)CCCCC[C@@H](C)c2cc(O)c1c(O)c2 | 5100 nM | 6200 nM | 9800 nM
C[C@@H]1CCCCC[C@H](CCCCO)c2c(O)cc(cc2O)[C@H](C)CCCCC[C@H](CCCCO)c2c(O)cc1cc2O | 2000 nM | 1000 nM | 900 nM
C[C@H]1CCCC[C@H](CCCC(Cl)Cl)c2c(O)cc(cc2O)[C@H](OC(N)=O)[C@@H](C)CCCC[C@H](CCCC(Cl)Cl)c2c(O)cc(cc2O)[C@@H]1O | 4200 nM | 1200 nM | 3200 nM
CCCC[C@H]1CCCC[C@H](C)[C@@H](OC(C)=O)c2cc(O)c(c(O)c2)[C@@H](CCCC)CCCC[C@H](C)[C@@H](OC(C)=O)c2cc(O)c1c(O)c2 | 10000 nM | 13000 nM | 12000 nM
